Test results published in ChEMBL document CHEMBL1926536, “Synthesis, molecular modeling studies and biological evaluation of fluorine substituted analogs of GW 501516” (Bioorg Med Chem, 2011).

Key:
[1] = biological target: T1, Peroxisome proliferator-activated receptor alpha (Homo sapiens, UniProt Q07869); experiment: Agonist activity at human PPARalpha ligand binding domain expressed in COS-1 cells co-transfected with Gal4 after 24 hrs by luciferase reporter gene assay; type: cell-based
T1 sequence (Q07869 whole entry): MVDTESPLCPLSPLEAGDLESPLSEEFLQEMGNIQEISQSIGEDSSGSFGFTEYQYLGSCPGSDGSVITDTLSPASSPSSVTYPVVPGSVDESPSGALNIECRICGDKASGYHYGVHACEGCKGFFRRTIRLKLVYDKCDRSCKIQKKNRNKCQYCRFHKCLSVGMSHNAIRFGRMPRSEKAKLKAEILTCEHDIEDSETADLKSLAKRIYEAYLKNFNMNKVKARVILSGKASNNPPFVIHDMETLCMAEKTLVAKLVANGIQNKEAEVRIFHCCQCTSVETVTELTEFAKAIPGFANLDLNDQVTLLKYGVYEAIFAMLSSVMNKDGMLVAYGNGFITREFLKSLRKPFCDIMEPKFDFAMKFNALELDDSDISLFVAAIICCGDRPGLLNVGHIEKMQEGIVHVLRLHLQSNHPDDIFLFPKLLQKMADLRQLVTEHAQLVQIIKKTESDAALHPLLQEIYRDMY

[2] = biological target: T2, Peroxisome proliferator-activated receptor gamma (Homo sapiens, UniProt P37231); type: cell-based, COS-1
T2 sequence (P37231 whole entry): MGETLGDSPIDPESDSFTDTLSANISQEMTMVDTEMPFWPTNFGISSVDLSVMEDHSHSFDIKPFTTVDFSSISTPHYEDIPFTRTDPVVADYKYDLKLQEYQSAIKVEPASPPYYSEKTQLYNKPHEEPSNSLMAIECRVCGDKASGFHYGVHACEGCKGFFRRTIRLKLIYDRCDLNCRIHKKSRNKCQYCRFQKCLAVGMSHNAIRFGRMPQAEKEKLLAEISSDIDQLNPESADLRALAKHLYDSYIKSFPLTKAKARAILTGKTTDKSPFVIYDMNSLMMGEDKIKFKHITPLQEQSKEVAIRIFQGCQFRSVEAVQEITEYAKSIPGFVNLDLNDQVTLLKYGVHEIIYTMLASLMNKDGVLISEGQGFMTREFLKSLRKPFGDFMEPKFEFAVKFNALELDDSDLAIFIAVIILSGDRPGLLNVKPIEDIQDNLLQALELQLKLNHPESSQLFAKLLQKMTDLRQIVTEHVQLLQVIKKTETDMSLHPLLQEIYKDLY

[3] = biological target: T3, Peroxisome proliferator-activated receptor delta (Homo sapiens, UniProt Q03181); experiment: Agonist activity at human PPARdelta ligand binding domain expressed in COS-1 cells after 24 hrs by luciferase reporter gene-based luminometric analysis; type: cell-based
T3 sequence (Q03181 whole entry): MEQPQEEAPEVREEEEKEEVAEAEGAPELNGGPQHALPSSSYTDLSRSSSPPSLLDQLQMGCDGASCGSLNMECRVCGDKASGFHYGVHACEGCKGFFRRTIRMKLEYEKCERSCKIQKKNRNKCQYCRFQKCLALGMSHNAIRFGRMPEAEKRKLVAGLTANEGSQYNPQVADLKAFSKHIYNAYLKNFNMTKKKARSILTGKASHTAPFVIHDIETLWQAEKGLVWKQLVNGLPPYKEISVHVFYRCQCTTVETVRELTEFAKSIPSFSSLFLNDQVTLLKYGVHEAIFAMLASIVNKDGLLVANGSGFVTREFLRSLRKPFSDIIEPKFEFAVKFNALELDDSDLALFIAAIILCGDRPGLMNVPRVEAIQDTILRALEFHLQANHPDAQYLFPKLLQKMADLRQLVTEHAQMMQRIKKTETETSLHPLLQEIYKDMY

[4] = Induction of [14C]oleic acid oxidation in a human myotubes after 4 days by beta liquid scintillation counting; type: functional
How it was run: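 Satellite cells from human abdominal muscle biopsies of healthy donors, differentiated to myotubes for 7 days in DMEM (5.5 mM glucose) with 2% FCS and 25 pM insulin. Then [1-14C]oleic acid (1 µCi/mL, 100 µM) in DPBS with 10 mM HEPES and 1 mM L-carnitine, 4 h at 37 °C. Trapped CO2 counted by scintillation, normalized to protein. EC50 from three independent experiments in quadruplicate, mean ± SD.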

Question: For `CC/C=C\C/C=C\C/C=C\C/C=C\CC/C=C/C=C/C(=O)O`, which EC50 [1] is on record?
Answer: 32 nM

Question: And the EC50 [2]?
Answer: > 1000 nM

Question: And the EC50 [3]?
Answer: > 1000 nM

Question: What does the source list for `Cc1cc(SCc2sc(-c3ccc(C(F)(F)F)cc3)nc2C)ccc1OC(F)C(=O)O` (racemic)?
Answer: EC50 [4]: 3.7 nM; EC50 [1]: 560 nM; EC50 [2]: > 1000 nM; EC50 [3]: 55 nM

Question: Which EC50 [4] does the source give for `CCc1cc(SCc2sc(-c3ccc(C(F)(F)F)cc3)nc2C)ccc1OC(F)C(=O)O` (racemic) here?
Answer: 5 nM

Question: And the EC50 [1]?
Answer: 710 nM

Question: What about the EC50 [2] of the same compound?
Answer: > 1000 nM

Question: And the EC50 [3]?
Answer: 290 nM

Question: For `Cc1nc(-c2ccc(C(F)(F)F)cc2)sc1CSc1ccc(OC(F)C(=O)O)c(C(C)C)c1` (racemic), which EC50 [4] is on record?
Answer: 31.4 nM

Question: What about the EC50 [1] of the same compound?
Answer: 735 nM

Question: And the EC50 [2]?
Answer: > 1000 nM

Question: What about the EC50 [3] of the same compound?
Answer: 580 nM

Question: Which EC50 [4] does the source give for `Cc1cc(SCc2sc(-c3ccc(C(F)(F)F)cc3)nc2C)ccc1OCC(=O)O` [GW501516] here?
Answer: 0.03 nM

Question: For `CN(CCOc1ccc(CC2SC(=O)NC2=O)cc1)c1ccccn1` (configuration not stated) [ROSIGLITAZONE], which EC50 [4] is on record?
Answer: > 1000 nM
